# Reference: ChEMBL document CHEMBL1130075, “(2-Methyl-5-(methylsulfonyl)benzoyl)guanidine Na+/H+ antiporter inhibitors” (J Med Chem, 1997)
# Target: Sodium/hydrogen exchanger (Oryctolagus cuniculus, UniProt P23791+P50482+P26432)
# Experiment: Inhibition of 5-N-(ethyl isopropyl)-amiloride[EIPA]-sensitive Na+ uptake into acidified rabbit erythrocytes.
# Assay type: functional
# How it was run: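 Rabbit blood (heparinized) red cells, washed, acidified in pH 6.2 KCl buffer with ouabain, 10 min 37 °C; internal pH clamped with 200 μM DIDS and 1 mM acetazolamide, 30 min 37 °C. Uptake 5 min at 37 °C in pH 8.0 buffer with 10 mM NaCl plus ²²Na tracer, 1% DMSO. Triplicates; counts with 10 μM EIPA subtracted; IC50 by nonlinear fit.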
row,Structure (SMILES),IC50
1,Cc1cc(Sc2cccc(Cl)c2)c(S(C)(=O)=O)cc1C(=O)N=C(N)N,37 nM
2,Cc1cc(Oc2cncc(Cl)c2)c(S(C)(=O)=O)cc1C(=O)N=C(N)N,14 nM
3,CCc1cc(Oc2cccnc2)c(S(C)(=O)=O)cc1C(=O)N=C(N)N,27 nM
4,Cc1ccc(-c2ccc(C(=O)N=C(N)N)cc2S(C)(=O)=O)cc1,100 nM
5,Cc1cc(Oc2ccccc2Cl)c(S(C)(=O)=O)cc1C(=O)N=C(N)N,14 nM
6,CS(=O)(=O)c1cc(C(=O)N=C(N)N)ccc1C#N,140 nM
7,CS(=O)(=O)c1cc(C(=O)N=C(N)N)c(N)cc1N1CCCC(O)C1 (configuration not stated),160 nM
8,Cc1c(C(=O)N=C(N)N)cc(S(C)(=O)=O)cc1-n1cccc1,100 nM
9,CS(=O)(=O)c1cc(C(=O)N=C(N)N)c(Cl)cc1Oc1cccnc1,52 nM
10,Cc1cc(-n2cnc3ccccc32)c(S(C)(=O)=O)cc1C(=O)N=C(N)N,100 nM
11,Cc1cc(Oc2ccc(Cl)cc2)c(S(C)(=O)=O)cc1C(=O)N=C(N)N,13 nM
12,Cc1c(C(=O)N=C(N)N)ccc(Cl)c1S(C)(=O)=O,130 nM
13,CS(=O)(=O)c1cc(C(=O)N=C(N)N)ccc1C1CCCCC1,340 nM
14,Cc1cc(Sc2ccccc2Cl)c(S(C)(=O)=O)cc1C(=O)N=C(N)N,14 nM
15,Cc1cc(OCc2ccccc2)c(S(C)(=O)=O)cc1C(=O)N=C(N)N,28 nM
16,CS(=O)(=O)c1cc(C(=O)N=C(N)N)ccc1-n1ccc(=O)cc1,710 nM
17,Cc1c(C(=O)N=C(N)N)cc(S(C)(=O)=O)c(Cl)c1[N+](=O)[O-],44 nM
18,CS(=O)(=O)c1cc(C(=O)N=C(N)N)c(Cl)cc1N1CCC(N)CC1,20 nM
19,CS(=O)(=O)c1cc(C(=O)N=C(N)N)c(N)cc1N1CCCCC1,190 nM
20,CS(=O)(=O)c1cc(C(=O)N=C(N)N)ccc1Oc1cccnc1,76 nM
21,CS(=O)(=O)c1cc(C(=O)N=C(N)N)ccc1N1CCCC(O)C1 (configuration not stated),65 nM
22,COc1ccc(C(=O)N=C(N)N)cc1S(C)(=O)=O,270 nM

row,Structure (SMILES),IC50
1,Cc1cc(Sc2ccc(Cl)cc2)c(S(C)(=O)=O)cc1C(=O)N=C(N)N,19 nM
2,CS(=O)(=O)c1cc(C(=O)N=C(N)N)ccc1N1CCCCC1,130 nM
3,Cc1c(C(=O)N=C(N)N)ccc(Oc2cccnc2)c1S(C)(=O)=O,2200 nM
4,Cc1cc(Oc2cccc(Cl)c2)c(S(C)(=O)=O)cc1C(=O)N=C(N)N,21 nM
5,CCc1cc(-n2ccc(=O)cc2)c(S(C)(=O)=O)cc1C(=O)N=C(N)N,930 nM
6,CS(=O)(=O)c1cc(C(=O)N=C(N)N)ccc1Br,180 nM
7,CS(=O)(=O)c1cc(C(=O)N=C(N)N)ccc1Cl,380 nM
8,COc1cc(N2CCC(N)CC2)c(S(C)(=O)=O)cc1C(=O)N=C(N)N,73 nM
9,CS(=O)(=O)c1cc(C(=O)N=C(N)N)c(Cl)cc1-n1ccnc1,130 nM
10,Cc1c(C(=O)N=C(N)N)cc(S(C)(=O)=O)c(-n2ccnc2)c1C,290 nM
11,Cc1cc(Nc2cccc(Cl)c2)c(S(C)(=O)=O)cc1C(=O)N=C(N)N,33 nM
12,Cc1c(C(=O)N=C(N)N)cc(S(C)(=O)=O)c(Oc2cccnc2)c1C,23 nM
13,CCc1cc(N2CCC(O)CC2)c(S(C)(=O)=O)cc1C(=O)N=C(N)N,41 nM
14,CS(=O)(=O)c1cc(C(=O)N=C(N)N)c(Cl)cc1Nc1ncccn1,49 nM
15,CS(=O)(=O)c1cc(C(=O)N=C(N)N)c(N2CCCCC2)cc1N1CCCCC1,1000 nM
16,CCN(CC)Cc1cc(Br)c(S(C)(=O)=O)cc1C(=O)N=C(N)N,9500 nM
17,CCc1cc(N2CCCCC2)c(S(C)(=O)=O)cc1C(=O)N=C(N)N,25 nM
18,CS(=O)(=O)c1cc(C(=O)N=C(N)N)ccc1N1CCC(N)CC1,160 nM
19,CS(=O)(=O)c1cc(C(=O)N=C(N)N)ccc1Oc1cncc(Cl)c1,75 nM
20,CS(=O)(=O)c1cc(C(=O)N=C(N)N)ccc1-n1ccnc1,150 nM
21,Cc1cc(N2CCN(c3ncccn3)CC2)c(S(C)(=O)=O)cc1C(=O)N=C(N)N,27 nM
22,CS(=O)(=O)c1cc(C(=O)N=C(N)N)c(Cl)cc1N1CCCC(O)C1 (configuration not stated),60 nM

# Next, values leading:
row,IC50,Structure (SMILES)
1,16 nM,COc1cc(C)c(C(=O)N=C(N)N)cc1S(C)(=O)=O
2,29 nM,Cc1c(C(=O)N=C(N)N)cc(S(C)(=O)=O)c(Cl)c1Cl
3,11 nM,Cc1cc(N2CCCC2)c(S(C)(=O)=O)cc1C(=O)N=C(N)N
4,5.7 nM,CCCc1cc(C)c(C(=O)N=C(N)N)cc1S(C)(=O)=O
5,16 nM,Cc1cc(-c2ccco2)c(S(C)(=O)=O)cc1C(=O)N=C(N)N
6,58 nM,Cc1c(C(=O)N=C(N)N)cc(S(C)(=O)=O)c(Cl)c1C
7,42 nM,Cc1cc(-c2ccc(Cl)cc2Cl)c(S(C)(=O)=O)cc1C(=O)N=C(N)N
8,220 nM,Cc1cc(O)c(S(C)(=O)=O)cc1C(=O)N=C(N)N
9,9.8 nM,Cc1cc(N2CCC(N)CC2)c(S(C)(=O)=O)cc1C(=O)N=C(N)N
10,210 nM,Cc1ccc(C(=O)N=C(N)N)cc1S(C)(=O)=O
11,8.3 nM,Cc1cc(Nc2ncccn2)c(S(C)(=O)=O)cc1C(=O)N=C(N)N
12,8.2 nM,Cc1cc(C2CCC2)c(S(C)(=O)=O)cc1C(=O)N=C(N)N
13,27 nM,CCCCCc1cc(C)c(C(=O)N=C(N)N)cc1S(C)(=O)=O
14,8 nM,CCC(C)c1cc(C)c(C(=O)N=C(N)N)cc1S(C)(=O)=O (configuration not stated)
15,13 nM,Cc1cc(Sc2ccncc2)c(S(C)(=O)=O)cc1C(=O)N=C(N)N
16,28 nM,Cc1cn(-c2cc(C)c(C(=O)N=C(N)N)cc2S(C)(=O)=O)cn1
17,63 nM,CCc1cc(Cl)c(S(C)(=O)=O)cc1C(=O)N=C(N)N
18,4.8 nM,CCc1cc(C)c(C(=O)N=C(N)N)cc1S(C)(=O)=O
19,45 nM,Cc1cc(-c2ccc(Cl)cc2)c(S(C)(=O)=O)cc1C(=O)N=C(N)N
20,21 nM,Cc1cc(Nc2ccccc2)c(S(C)(=O)=O)cc1C(=O)N=C(N)N
21,630 nM,CS(=O)(=O)c1cc(C(=O)N=C(N)N)c(F)cc1F

row,IC50,Structure (SMILES)
1,75 nM,Cc1cc(-n2ccc(=O)cc2)c(S(C)(=O)=O)cc1C(=O)N=C(N)N
2,19 nM,CCOc1cc(C)c(C(=O)N=C(N)N)cc1S(C)(=O)=O
3,150 nM,Cc1ccc(S(C)(=O)=O)cc1C(=O)N=C(N)N
4,25 nM,Cc1cc(Cl)c(S(C)(=O)=O)cc1C(=O)N=C(N)N
5,6 nM,CSc1cc(C)c(C(=O)N=C(N)N)cc1S(C)(=O)=O
6,19 nM,Cc1cc(OC(C)C)c(S(C)(=O)=O)cc1C(=O)N=C(N)N
7,21 nM,Cc1cc(N2CCCCC2)c(S(C)(=O)=O)cc1C(=O)N=C(N)N
8,30 nM,CCc1cc(OC)c(S(C)(=O)=O)cc1C(=O)N=C(N)N
9,140 nM,CS(=O)(=O)c1cc(C(=O)N=C(N)N)c(Cl)cc1Cl
10,8.8 nM,Cc1cc(Oc2cccnc2)c(S(C)(=O)=O)cc1C(=O)N=C(N)N
11,5.9 nM,CCSc1cc(C)c(C(=O)N=C(N)N)cc1S(C)(=O)=O
12,37 nM,Cc1cc(OC2CCCCC2)c(S(C)(=O)=O)cc1C(=O)N=C(N)N
13,25 nM,Cc1cc(-n2cccn2)c(S(C)(=O)=O)cc1C(=O)N=C(N)N
14,40 nM,COc1cc(Cl)c(C(=O)N=C(N)N)cc1S(C)(=O)=O
15,9.4 nM,Cc1cc(OC(C)(C)C)c(S(C)(=O)=O)cc1C(=O)N=C(N)N
16,30 nM,Cc1cc(N2CCCC(O)C2)c(S(C)(=O)=O)cc1C(=O)N=C(N)N (configuration not stated)
17,2800 nM,Cc1cc(-c2cc(C(F)(F)F)cc(C(F)(F)F)c2)c(S(C)(=O)=O)cc1C(=O)N=C(N)N
18,25 nM,Cc1ccc(-c2cc(C)c(C(=O)N=C(N)N)cc2S(C)(=O)=O)cc1
19,130 nM,CS(=O)(=O)c1cc(C(=O)N=C(N)N)c(N)cc1Cl
20,12 nM,Cc1cc(Br)c(S(C)(=O)=O)cc1C(=O)N=C(N)N
21,9.2 nM,Cc1cc(Nc2ccccn2)c(S(C)(=O)=O)cc1C(=O)N=C(N)N

row,IC50,Structure (SMILES)
1,22 nM,Cc1cc(SC(C)(C)C)c(S(C)(=O)=O)cc1C(=O)N=C(N)N
2,29 nM,Cc1cc(-n2ccnc2C)c(S(C)(=O)=O)cc1C(=O)N=C(N)N
3,130 nM,Cc1cc(-c2cc(Cl)cc(Cl)c2)c(S(C)(=O)=O)cc1C(=O)N=C(N)N
4,36 nM,Cc1cc(-c2ccc(F)cc2)c(S(C)(=O)=O)cc1C(=O)N=C(N)N
5,70 nM,Cc1cc(C#N)c(S(C)(=O)=O)cc1C(=O)N=C(N)N
6,37 nM,Cc1cc(C(F)(F)F)c(S(C)(=O)=O)cc1C(=O)N=C(N)N
7,16 nM,Cc1cc(N)c(S(C)(=O)=O)cc1C(=O)N=C(N)N
8,55 nM,Cc1c(C(=O)N=C(N)N)cc(S(C)(=O)=O)c(C)c1C
9,10 nM,Cc1cc(Oc2ccccc2)c(S(C)(=O)=O)cc1C(=O)N=C(N)N
10,44 nM,Cc1cc(F)c(S(C)(=O)=O)cc1C(=O)N=C(N)N
11,70 nM,Cc1cc(Br)c(C(=O)N=C(N)N)cc1S(C)(=O)=O
12,19 nM,Cc1cc(-c2ccccc2)c(S(C)(=O)=O)cc1C(=O)N=C(N)N
13,22 nM,Cc1cc(C2CCCCC2)c(S(C)(=O)=O)cc1C(=O)N=C(N)N
14,27 nM,Cc1cc(OC2CCCC2)c(S(C)(=O)=O)cc1C(=O)N=C(N)N
15,11 nM,Cc1cc(C)c(S(C)(=O)=O)cc1C(=O)N=C(N)N
16,370 nM,Cc1c(C(=O)N=C(N)N)cc(S(C)(=O)=O)c(C#N)c1C
17,41 nM,CCc1cc(Br)c(S(C)(=O)=O)cc1C(=O)N=C(N)N
18,14 nM,Cc1cc(Sc2ccccc2)c(S(C)(=O)=O)cc1C(=O)N=C(N)N
19,12 nM,Cc1cc(SC(C)C)c(S(C)(=O)=O)cc1C(=O)N=C(N)N
20,2 nM,Cc1cc(C(C)C)c(S(C)(=O)=O)cc1C(=O)N=C(N)N
21,23 nM,Cc1cc(-n2ccnc2)c(S(C)(=O)=O)cc1C(=O)N=C(N)N
